Data from article PMC4803553 (Endocrinology and Metabolism, 2016).
Like-named read-outs stand apart in the source and are kept apart here.

Legend:
hemoglobin A1c (HbA1c) = format: in vivo, human; settings: mean±SD; for After treatment HbA1c: after 3 months of treatment, kidney transplant patients with diabetes; for Difference of HbA1c (ΔHbA1c): change from baseline to 3 months of treatment
Summary of the method: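 Renal allograft recipients with diabetes, all on cyclosporine-based triple maintenance therapy, started a DPP-4 inhibitor after transplant, at full or renally adjusted reduced dose (50 mg once daily). HbA1c was measured by immunoturbidimetry on an automated analyser and reported as NGSP %. Values at baseline and after 3 months of treatment were compared by paired t test; mean±SD.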

Renal function = format: in vivo, human; settings: follow-up after DPP-4 inhibitor treatment, mean±SD; for Follow-up eGFR: MDRD equation
Summary of the method: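 Fasting early-morning antecubital venous blood was taken from renal allograft recipients receiving a DPP-4 inhibitor. Creatinine was measured by the Jaffe method. eGFR was calculated with the Modification of Diet in Renal Disease study equation. Values are reported as mean±SD and were compared across inhibitor groups by one-way ANOVA with Scheffe post hoc tests.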

[1] = cited from earlier work

| Follow-up eGFR (Renal function) [mL/min/1.73 m^2] | Follow-up creatinine (Renal function) [mg/dL] | Compound | After treatment HbA1c (hemoglobin A1c (HbA1c)) [%] | Difference of HbA1c (ΔHbA1c) (hemoglobin A1c (HbA1c)) [%] | Eliminated in an unchanged form via the feces [1] [%] | Renal excretion, share of elimination [1] [%] | Difference of HbA1c (ΔHbA1c) (hemoglobin A1c (HbA1c); listed as sitagliptin) | Eliminated in an unchanged form in the urine [1] [%] | Difference of HbA1c (ΔHbA1c) (hemoglobin A1c (HbA1c); listed as vildagliptin) |
| --- | --- | --- | --- | --- | --- | --- | --- | --- | --- |
| 62.82±18.74 | 1.25 ± 0.42 | CC#CCn1c(N2CCC[C@@H](N)C2)nc2c1c(=O)n(Cc1nc(C)c3ccccc3n1)c(=O)n2C [Linagliptin, linagliptin] | 6.79±0.63 | -1.40±1.34 | 84.7 | 5.4 |  |  |  |
| 61.03±16.50 | 1.22 ± 0.82 | N[C@@H](CC(=O)N1CCn2c(nnc2C(F)(F)F)C1)Cc1cc(F)c(F)cc1F [Sitagliptin, sitagliptin] | 7.18±1.21 | -0.53±0.95 |  |  | –0.53%±0.95% | 79 |  |
| 58.21±17.76 | 1.41 ± 0.95 | N#C[C@@H]1CCCN1C(=O)CNC12CC3CC(CC(O)(C3)C1)C2 [Vildagliptin, vildagliptin] | 7.08±1.81 | -0.38±1.03 |  |  |  |  | –0.38%±1.03% |
